Data: ChEMBL document CHEMBL2057098, “Novel 1,2,4-triazolo[1,5-a]pyridines and their fused ring systems attenuate oxidative stress and prolong lifespan of Caenorhabiditis elegans” (2012)
Active and inactive are the calls of the source. The rule behind the calls is not given here.

How the values were obtained:
Caenorhabditis elegans [1] = experiment: Antioxidant activity against parquat-induced oxidative stress in wild type Caenorhabditis elegans Bristol N2 assessed as increase in survival time at 500 nM to 1 uM; type: functional, organism-based
Outline: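 Age-synchronised 7-day-old adult N2 worms were placed overnight on agar plates with 40 μM FUDR and paraquat, with or without compound (50 nM, 500 nM, 1 μM), at 20 °C. Viability was scored over 20 h, with 30 worms per trial in three independent experiments. Survival was plotted as Kaplan–Meier curves.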

Caenorhabditis elegans [2] = experiment: Antioxidant activity against parquat-induced oxidative stress in wild type Caenorhabditis elegans Bristol N2 assessed as increase in survival time at 500 nM (reference value: 17.64 +/- 0.19 days); type: functional
Caenorhabditis elegans [3] = experiment: Antioxidant activity against parquat-induced oxidative stress in wild type Caenorhabditis elegans Bristol N2 assessed as increase in survival time at 1 uM (reference value: 17.64 +/- 0.19 days); type: functional
Caenorhabditis elegans [4] = experiment: Antioxidant activity against parquat-induced oxidative stress in wild type Caenorhabditis elegans Bristol N2 assessed as increase in survival time; type: functional, organism-based
Outline: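 Seven-day-old synchronised N2 adults, 30 worms per trial at 20 °C. Worms were placed overnight on agar containing paraquat and 40 μM FUDR, with or without test compound. Viability was scored over a 20 h period. Three independent experiments.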

Caenorhabditis elegans [5] = experiment: Antioxidant activity against heat-induced oxidative stress in wild type Caenorhabditis elegans Bristol N2 assessed as increase in survival time measured for 16 hrs at 37 degC relative to control; type: functional, organism-based
Caenorhabditis elegans [6] = experiment: Antioxidant activity in wild type Caenorhabditis elegans Bristol N2 assessed as decrease in oxidative stress-induced carboxymethyllysine formation by ELISA; type: functional, organism-based
Outline: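 Protein extracts came from N2 worms treated for 7 days with or without compound, with 40 μM FUDR; protein was quantified. CML was measured by competitive ELISA on streptavidin-coated plates using biotinylated glucose-glycated BSA and an HRP-labelled mouse monoclonal anti-CML antibody.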

Caenorhabditis elegans [7] = experiment: Antioxidant activity against lipid peroxidation in wild type Caenorhabditis elegans Bristol N2 assessed as decrease of malondialdehyde level; type: functional, organism-based
Outline: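 N2 worms were kept 7 days on plates with 40 μM FUDR, with or without compound. They were washed by sucrose flotation, homogenised in Tris-HCl pH 7.9 buffer with protease inhibitors, and centrifuged. The lysate was treated with 8.1% SDS for 10 min at room temperature, then boiled 60 min with 20% acetic acid and 0.6% thiobarbituric acid, with 0.01% BHT present. A butanol:pyridine (15:1) extract was read at 532 nm against a tetramethoxypropane standard. MDA was expressed as nmol/g protein.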

Caenorhabditis elegans [8] = experiment: Antioxidant activity against parquat-induced oxidative stress in wild type Caenorhabditis elegans Bristol N2 assessed as increase in survival time at 50 nM (reference value: 17.64 +/- 0.19 days); type: functional
Caenorhabditis elegans [9] = experiment: Antioxidant activity against heat-induced oxidative stress in wild type Caenorhabditis elegans Bristol N2 assessed as increase in survival time at 50 nM […] relative to control; type: functional
Caenorhabditis elegans [10] = experiment: Antioxidant activity against heat-induced oxidative stress in wild type Caenorhabditis elegans Bristol N2 assessed as increase in survival time at 500 nM […] relative to control; type: functional
Caenorhabditis elegans [11] = experiment: Antioxidant activity against heat-induced oxidative stress in wild type Caenorhabditis elegans Bristol N2 assessed as increase in survival time at 1 uM […] relative to control; type: functional

CCSc1nn2c(=O)c(/C=N/O)c(NCC(C)C)c(C#N)c2n1-c1ccccc1
Activity (Caenorhabditis elegans [1]): inactive
Activity (Caenorhabditis elegans [2]): inactive

CCSc1nn2c(=O)c(C#N)c(N)c(C#N)c2n1-c1ccccc1
Time (Caenorhabditis elegans [3]): 21 days
Activity (Caenorhabditis elegans [4]): Dose-dependent effect
Activity (Caenorhabditis elegans [5]): Dose-dependent effect
Activity (Caenorhabditis elegans [6]): Dose-dependent effect
Activity (Caenorhabditis elegans [7]): Dose-dependent effect
Time (Caenorhabditis elegans [2]): 19.76 days
Time (Caenorhabditis elegans [8]): 18 days
fold change (FC) (Caenorhabditis elegans [9]): 1.8
fold change (FC) (Caenorhabditis elegans [10]): 2
fold change (FC) (Caenorhabditis elegans [11]): 2.5

CCSc1nn2c(=O)c(/C=N/O)c(Cl)c(C#N)c2n1-c1ccccc1
Activity (Caenorhabditis elegans [1]): inactive
Activity (Caenorhabditis elegans [2]): inactive

CCOC(=O)c1cc2c(=O)n3nc(SCC)n(-c4ccccc4)c3c(C#N)c2[nH]1
Activity (Caenorhabditis elegans [1]): inactive
Activity (Caenorhabditis elegans [2]): inactive
